Converted amounts (≈) assume the structure as drawn.
Key:
[1] = tested on: Providencia rettgeri; assay: Minimum inhibitory concentration against M1771 strain of Providencia rettgeri; type: functional
In short: (§1)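 Tested by microtitration against a panel of 10 Gram-positive and Gram-negative organisms. MIC is reported in μg/mL.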

[2] = tested on: Staphylococcus aureus; assay: Minimum inhibitory concentration against Staphylococcus aureus UC-76; type: functional; in short: as §1
[3] = tested on: Enterobacter cloacae; assay: Minimum inhibitory concentration against Enterobacter cloacae MA 2646; type: functional
[4] = tested on: Pseudomonas aeruginosa; assay: Minimum inhibitory concentration against U1-18 cell line from Pseudomonas aeruginosa; type: functional; in short: as §1
[5] = tested on: Streptococcus pyogenes; assay: Minimum inhibitory concentration against Streptococcus pyogenes C203; type: functional; in short: as §1
[6] = tested on: Escherichia coli; assay: Minimum inhibitory concentration against Escherichia coli Vogel; type: functional; in short: as §1
[7] = tested on: Staphylococcus aureus; assay: Minimum inhibitory concentration against Staphylococcus aureus H 228; type: functional; in short: as §1
[8] = tested on: Streptococcus pneumoniae; assay: Minimum inhibitory concentration tested against Streptococcus pneumoniae SV-1; type: functional; in short: as §1
[9] = tested on: Enterococcus faecalis; assay: Minimum inhibitory concentration against Streptococcus faecalis MGH-2; type: functional; in short: as §1
[10] = tested on: Klebsiella pneumoniae; assay: Minimum inhibitory concentration against Klebsiella pneumoniae MGH-2; type: functional; in short: as §1
[11] = tested on: Mus musculus; assay: In vivo antibacterial activity against Escherichia coli after following subcutaneous administration; type: functional; settings: sc, read-out: PD50
In short: (§2)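 Acute lethal systemic infection in female Charles River CD-1 mice. Compound given orally or subcutaneously. Potency expressed as median protective dose (PD50, mg/kg), the dose preventing death in 50% of animals.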

[12] = tested on: Mus musculus; assay: In vivo antibacterial activity against Streptococcus pyogenes after following oral administration; type: functional; settings: read-out: PD50; in short: as §2
[13] = tested on: Mus musculus; assay: In vivo antibacterial activity against Streptococcus pyogenes after following subcutaneous administration; type: functional; settings: sc, read-out: PD50; in short: as §2
[14] = tested on: Mus musculus; assay: In vivo antibacterial activity against Escherichia coli after following oral administration; type: functional; settings: read-out: PD50; in short: as §2
[15] = The no effect dose (NED) for phototoxicity in mouse; type: organism-based; settings: in vivo, read-out: NED
In short: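 Female CD-1 mice were depilated and dosed orally, with five animals per dose plus controls. After each dose the mice were exposed to UVA for 3 h. This was repeated daily for 4 days. Any redness or erythema relative to control was scored positive. The value is the highest dose producing no effect, in mg/kg.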

[16] = tested on: V79; assay: Clonogenic cytotoxicity against Hamster V-79 cells; type: cell-based; settings: Cricetulus griseus

## NCC1CCN(c2nc3c(cc2F)c(=O)c(C(=O)O)cn3-c2ccc(F)cc2F)C1 (configuration not stated)
[1]
  MIC: 0.2 µg/mL (≈ 0.478 µM)
[2]
  MIC: 0.013 µg/mL (≈ 0.0311 µM)
[3]
  MIC: 0.05 µg/mL (≈ 0.12 µM)
[4]
  MIC: 0.4 µg/mL (≈ 0.956 µM)
[5]
  MIC: 0.025 µg/mL (≈ 0.0598 µM)
[6]
  MIC: 0.05 µg/mL (≈ 0.12 µM)
[7]
  MIC: 0.05 µg/mL (≈ 0.12 µM)
[8]
  MIC: 0.025 µg/mL (≈ 0.0598 µM)
[9]
  MIC: 0.025 µg/mL (≈ 0.0598 µM)
[10]
  MIC: 0.1 µg/mL (≈ 0.239 µM)

## CC(C)(N)[C@H]1CCN(c2c(F)cc3c(=O)c(C(=O)O)cn(C4CC4)c3c2Cl)C1.Cl
[1]
  MIC: 0.4 µg/mL
[11]
  ED50: 4 mg/kg
[2]
  MIC: 0.013 µg/mL
[3]
  MIC: 0.1 µg/mL
[12]
  ED50: 13 mg/kg
[13]
  ED50: 4 mg/kg
[4]
  MIC: 1.6 µg/mL
[5]
  MIC: 0.025 µg/mL
[14]
  ED50: 27 mg/kg
[6]
  MIC: 0.1 µg/mL
[7]
  MIC: 0.025 µg/mL
[8]
  MIC: 0.013 µg/mL
[9]
  MIC: 0.05 µg/mL
[10]
  MIC: 0.2 µg/mL

## NCC1CCN(c2cc3c(cc2F)c(=O)c(C(=O)O)cn3C2CC2)C1 (configuration not stated)
[1]
  MIC: 0.2 µg/mL (≈ 0.579 µM)
[11]
  ED50: 2 mg/kg
[2]
  MIC: 0.006 µg/mL (≈ 0.0174 µM)
[3]
  MIC: 0.1 µg/mL (≈ 0.29 µM)
[12]
  ED50: > 100 mg/kg
[13]
  ED50: 4 mg/kg
[4]
  MIC: 0.8 µg/mL (≈ 2.32 µM)
[5]
  MIC: 0.013 µg/mL (≈ 0.0376 µM)
[14]
  ED50: > 100 mg/kg
[6]
  MIC: 0.05 µg/mL (≈ 0.145 µM)
[7]
  MIC: 0.05 µg/mL (≈ 0.145 µM)
[8]
  MIC: 0.013 µg/mL (≈ 0.0376 µM)
[9]
  MIC: 0.05 µg/mL (≈ 0.145 µM)
[10]
  MIC: 0.1 µg/mL (≈ 0.29 µM)

## CC(C)(N)[C@H]1CCN(c2cc3c(cc2F)c(=O)c(C(=O)O)cn3C2CC2)C1.Cl
[1]
  MIC: 1.6 µg/mL
[2]
  MIC: 0.1 µg/mL
[3]
  MIC: 0.4 µg/mL
[12]
  ED50: > 100 mg/kg
[13]
  ED50: 13 mg/kg
[4]
  MIC: 3.1 µg/mL
[5]
  MIC: 0.2 µg/mL
[6]
  MIC: 0.4 µg/mL
[7]
  MIC: 0.4 µg/mL
[8]
  MIC: 0.2 µg/mL
[9]
  MIC: 0.4 µg/mL
[10]
  MIC: 0.8 µg/mL

## CC(C)(N)[C@@H]1CCN(c2nc3c(cc2F)c(=O)c(C(=O)O)cn3-c2ccc(F)cc2F)C1.Cl
[1]
  MIC: 0.8 µg/mL
[2]
  MIC: 0.025 µg/mL
[3]
  MIC: 0.2 µg/mL
[4]
  MIC: 3.1 µg/mL
[5]
  MIC: 0.05 µg/mL
[6]
  MIC: 0.2 µg/mL
[7]
  MIC: 0.05 µg/mL
[8]
  MIC: 0.05 µg/mL
[9]
  MIC: 0.1 µg/mL
[10]
  MIC: 0.4 µg/mL

## C[C@H](N)C1CCN(c2nc3c(cc2F)c(=O)c(C(=O)O)cn3C2CC2)C1 (some centres not stated)
[1]
  MIC: 0.4 µg/mL (≈ 1.11 µM)
[11]
  ED50: 1 mg/kg
[15]
  NOAEL: 67 mg/kg
[2]
  MIC: 0.006 µg/mL (≈ 0.0166 µM)
[3]
  MIC: 0.05 µg/mL (≈ 0.139 µM)
[12]
  ED50: 14 mg/kg
[13]
  ED50: 2 mg/kg
[4]
  MIC: 0.8 µg/mL (≈ 2.22 µM)
[5]
  MIC: 0.013 µg/mL (≈ 0.0361 µM)
[14]
  ED50: 6 mg/kg
[6]
  MIC: 0.05 µg/mL (≈ 0.139 µM)
[7]
  MIC: 0.05 µg/mL (≈ 0.139 µM)
[8]
  MIC: 0.006 µg/mL (≈ 0.0166 µM)
[16]
  IC50: 100 µg/mL (≈ 277 µM)
[9]
  MIC: 0.05 µg/mL (≈ 0.139 µM)
[10]
  MIC: 0.1 µg/mL (≈ 0.277 µM)

## CC(C)(N)[C@@H]1CCN(c2cc3c(cc2F)c(=O)c(C(=O)O)cn3C2CC2)C1.Cl
[1]
  MIC: 0.2 µg/mL
[11]
  ED50: 2 mg/kg
[2]
  MIC: 0.006 µg/mL
[3]
  MIC: 0.05 µg/mL
[12]
  ED50: 20 mg/kg
[13]
  ED50: 1 mg/kg
[4]
  MIC: 0.8 µg/mL
[5]
  MIC: 0.003 µg/mL
[14]
  ED50: 18 mg/kg
[6]
  MIC: 0.05 µg/mL
[7]
  MIC: 0.05 µg/mL
[8]
  MIC: 0.003 µg/mL
[16]
  IC50: 190 µg/mL
[9]
  MIC: 0.025 µg/mL
[10]
  MIC: 0.1 µg/mL

## COc1c(N2CCC(CN)C2)c(F)cc2c(=O)c(C(=O)O)cn(C3CC3)c12 (configuration not stated)
[1]
  MIC: 0.1 µg/mL (≈ 0.266 µM)
[2]
  MIC: 0.003 µg/mL (≈ 0.00799 µM)
[3]
  MIC: 0.05 µg/mL (≈ 0.133 µM)
[12]
  ED50: 11 mg/kg
[13]
  ED50: 0.6 mg/kg
[4]
  MIC: 0.8 µg/mL (≈ 2.13 µM)
[5]
  MIC: 0.003 µg/mL (≈ 0.00799 µM)
[6]
  MIC: 0.05 µg/mL (≈ 0.133 µM)
[7]
  MIC: 0.025 µg/mL (≈ 0.0666 µM)
[8]
  MIC: 0.003 µg/mL (≈ 0.00799 µM)
[9]
  MIC: 0.013 µg/mL (≈ 0.0346 µM)
[10]
  MIC: 0.1 µg/mL (≈ 0.266 µM)

## NCC1CCN(c2c(F)cc3c(=O)c(C(=O)O)cn(C4CC4)c3c2Cl)C1 (configuration not stated)
[1]
  MIC: 0.05 µg/mL (≈ 0.132 µM)
[11]
  ED50: 1 mg/kg
[2]
  MIC: 0.003 µg/mL (≈ 0.0079 µM)
[3]
  MIC: 0.025 µg/mL (≈ 0.0658 µM)
[12]
  ED50: 5 mg/kg
[13]
  ED50: 0.2 mg/kg
[4]
  MIC: 0.4 µg/mL (≈ 1.05 µM)
[5]
  MIC: 0.003 µg/mL (≈ 0.0079 µM)
[14]
  ED50: 33 mg/kg
[6]
  MIC: 0.025 µg/mL (≈ 0.0658 µM)
[7]
  MIC: 0.003 µg/mL (≈ 0.0079 µM)
[8]
  MIC: 0.003 µg/mL (≈ 0.0079 µM)
[9]
  MIC: 0.006 µg/mL (≈ 0.0158 µM)
[10]
  MIC: 0.05 µg/mL (≈ 0.132 µM)

## CC(C)(N)[C@H]1CCN(c2nc3c(cc2F)c(=O)c(C(=O)O)cn3-c2ccc(F)cc2F)C1.Cl
[1]
  MIC: 1.6 µg/mL
[2]
  MIC: 0.1 µg/mL
[3]
  MIC: 0.4 µg/mL
[4]
  MIC: 3.1 µg/mL
[5]
  MIC: 0.4 µg/mL
[6]
  MIC: 0.4 µg/mL
[7]
  MIC: 0.4 µg/mL
[8]
  MIC: 0.4 µg/mL
[9]
  MIC: 0.4 µg/mL
[10]
  MIC: 0.8 µg/mL
